From ChEMBL document CHEMBL4392872, “Phomanolides C-F from a Phoma sp.: Meroterpenoids Generated via Hetero-Diels-Alder Reactions” (J Nat Prod, 2019)
Activity calls are given as the source filed them. The rule behind the calls is not given here.

What was measured:
Format in all cases: functional, cell-based
[1] = tested on: SH-SY5Y; assay: Cytotoxicity against human SH-SY5Y cells measured after 48 hrs by MTS assay
Method in brief: (§1)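 Cells seeded at 1.0 × 10^4 per well and allowed to attach overnight. Medium then replaced with medium holding the test compound, positive control cisplatin, or 0.1% DMSO vehicle. Incubated 48 h at 37 °C, 5% CO2. MTS added and incubated 90 min at 37 °C in the dark, then OD read at 490 nm. Triplicate wells per concentration; each test run three times.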

[2] = tested on: HeLa; assay: Cytotoxicity against human HeLa cells measured after 48 hrs by MTS assay; method in brief: as §1
[3] = tested on: U-251; assay: Cytotoxicity against human U251 cells measured after 48 hrs by MTS assay; conditions: U-251, 48 h; method in brief: as §1
[4] = tested on: MCF7; assay: Cytotoxicity against human MCF7 cells measured after 48 hrs by MTS assay; conditions: MCF7, 48 h; method in brief: as §1
[5] = tested on: H4; assay: Cytotoxicity against human H4 cells measured after 48 hrs by MTS assay; conditions: H4, 48 h; method in brief: as §1
[6] = tested on: H4; assay: Cytotoxicity against human H4 cells at 50 uM measured after 48 hrs by MTS assay
[7] = tested on: MCF7; assay: Cytotoxicity against human MCF7 cells at 50 uM measured after 48 hrs by MTS assay
[8] = tested on: U-251; assay: Cytotoxicity against human U251 cells at 50 uM measured after 48 hrs by MTS assay
[9] = tested on: SH-SY5Y; assay: Cytotoxicity against human SH-SY5Y cells at 50 uM measured after 48 hrs by MTS assay
[10] = tested on: HeLa; assay: Cytotoxicity against human HeLa cells at 50 uM measured after 48 hrs by MTS assay

| SMILES | IC50 [1] | IC50 [2] | IC50 [3] | IC50 [4] | IC50 [5] | Activity [6] | Activity [7] | Activity [8] | Activity [9] | Activity [10] |
| --- | --- | --- | --- | --- | --- | --- | --- | --- | --- | --- |
| Cc1cc(O)cc2c1C[C@H]1CC(C)(C)/C=C/C[C@]3(C)OC4=CC(=O)O[C@]5(C)CC(=O)O[C@]45C[C@H]3C[C@H](O)[C@@]1(C)O2 | 83.5 µM | 50 µM |  |  |  |  |  |  |  |  |
| CC1=CC(=O)O[C@@]23CC(=O)O[C@@]12C[C@H]1C[C@H](O)[C@@]2(C)Oc4cc(O)c(=O)cc(C)c4C[C@H]2CC(C)(C)/C=C/C[C@]1(C)O3 | 132 µM |  | 38.8 µM | 68.4 µM | 44.6 µM |  |  |  |  |  |
| CC1=CC(=O)O[C@@]23CC(=O)O[C@@]12C[C@H]1C[C@H](O)[C@@]2(C)Oc4cc(O)cc(C)c4C[C@H]2CC(C)(C)/C=C/C[C@]1(C)O3 |  |  |  |  |  | inactive | inactive | inactive | inactive | inactive |
| CC1=CC(=O)O[C@@]23CC(=O)O[C@@]12C[C@H]1C[C@H](O)/C(C)=C\CC(C)(C)/C=C/C[C@]1(C)O3 |  |  |  |  |  | inactive | inactive | inactive | inactive | inactive |
